Screening data from PubChem.
In the library only some 4.2% were active in any assay of this set; here they are far more common.
Ins promoter up = MIN6 insulin promoter up-regulation; MIN6 insulin promoter-GFP reporter, high-content imaging; active compounds read high; z-score at 5 µM; 190,000 tested, 0.3% active;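 active = z-score above 3 at 5 µM with at least 500 cells counted in the well; inconclusive = wells under 500 cells, flagged as cytotoxic or low count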
WT yeast gro inh = growth inhibition of WT yeast, mitochondrial fusion screen; mitochondrial fusion phenotypic screen, WT strain; inhibition, % at 10 µM; 190,000 tested, 2.1% active; AID 1362; in the data active = inhibition above about 58%; tested in S. cerevisiae
Rad51 HR inh = blocks human Rad51 in homologous recombination | AID 1385 | inhibition, % at 10 µM | hRad51 DNA strand exchange, fluorescence dequenching | Q06609 | 200,000 tested, 0.085% active;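 active = inhibition above 40% at the single screening dose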
Target sequence (Q06609 whole entry, looked up): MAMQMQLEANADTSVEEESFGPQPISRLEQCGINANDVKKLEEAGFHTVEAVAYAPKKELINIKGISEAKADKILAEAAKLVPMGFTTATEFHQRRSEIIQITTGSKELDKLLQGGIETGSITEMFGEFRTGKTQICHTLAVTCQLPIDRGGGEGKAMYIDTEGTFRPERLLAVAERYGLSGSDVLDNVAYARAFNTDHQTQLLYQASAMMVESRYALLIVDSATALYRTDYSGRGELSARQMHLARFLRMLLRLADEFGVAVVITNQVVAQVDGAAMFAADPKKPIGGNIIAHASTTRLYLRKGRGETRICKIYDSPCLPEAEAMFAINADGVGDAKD
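Read-out basis: percent inhibition relative to plate controls and blanks / Assay system: human Rad51 nucleoprotein filaments preassembled on unlabelled ssDNA / Timing: filaments 15 min 37 °C, then compound 30 min / Control set: per-plate controls and blanks / Technique: fluorescence dequenching at 485/520 nm / Compound: 10 µM final, single point / Also added: Fluorescein- and BHQ1-tagged 47-mer duplex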
Autophagy HCS = autophagy modulation, high-content screen; MEF GFP-LC3 puncta imaging; test concentration mostly 10 µM; AID 463193; calls only at 10 µM (by protocol); 190,000 tested, 0.98% active;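 active = percentage of spot-positive cells more than 3 SD above its plate mean, without a fluorescence outlier flag or 80% toxicity; inconclusive = no clear call, values can overlap the other calls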
Cl transport mod = KCC2 (human) Cl- transport modulation; Q9H2X9; KCC2 cells, thallium flux FluoZin-2 fluorescence; B-score of Tl+ flux slope (higher = more flux/activation; lower = inhibition) at 10 µM; 190,000 tested, 2.2% active;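 active = thallium flux slope and its plate-corrected score both differing from the plate sample mean at a set confidence after two filtering rounds, in either direction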;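 note: slope of fluorescence scaled to starting intensity during 10 to 20 s after thallium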
SKKanGAS inh = SKKanGAS growth inhibition | S. pyogenes SKKanGAS, kanamycin growth, BacTiter-Glo, 6 h | inhibition, % at 7.5 µM | 300,000 tested, 1.3% active;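 active = mean replicate score, as percent of positive control median, at least 50; inconclusive = mean below 50 but one replicate at or above 50; inactive = mean and every replicate below 50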;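 note: strain carries kanamycin resistance gene driven by streptokinase promoter and grows in 40 µg/ml kanamycin; loss of luminescence reflects streptokinase promoter inhibition or plain growth inhibition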
Hits are given with their value; n = inactive; u = inconclusive; x = no result given; + = active, no number; ! = not confirmed by another sample.

SMILES	Ins promoter up	WT yeast gro inh	Rad51 HR inh	Autophagy HCS	Cl transport mod	SKKanGAS inh
O=C(Nc1ccc(Cl)c([N+](=O)[O-])c1)ONC1=NCCCCC1	n	n	n	n	n	n
Cc1cccc(N=C2NC(=O)/C(=C/C=C/c3ccco3)S2)c1C	n	n	n	n	4.35	n
O=C(COc1ccc(Cl)cc1Cl)Nc1ccc(CN2CCOCC2)cc1	x	x	x	x	x	103
O=c1[nH]c(SCc2ccccc2)nc2[nH]ncc12	n	n	x	n	n	n
O=C(COc1ccccc1)NC(=S)N1CCc2ccccc21	n	n	n	n	56	n
CCOC(=O)C1CCN(S(=O)(=O)c2c(C)n[nH]c2C)CC1	n	66.9	n	n	x	n
COC(=O)C(CC(=O)c1ccc(Cl)cc1)c1ccc(C(C)C)cc1 (stereo not drawn)	n	70.4	n	n	x	n
Cc1c2c(n3c(nc4ccccc43)c1C#N)N(c1ccccc1)CC2	n	n	n	+	n	x
Cc1ccc(N=C2NC(=O)/C(=C/C=C/c3ccco3)S2)cc1	n	n	n	n	n	n
Cc1ccc(Nc2nc3ccccc3[nH]2)nc1	n	n	n	n	n	65.5
C/C(=N\N=C(/N)SC1CC(=O)N(c2cccc(Cl)c2)C1=O)c1cccs1 (stereo not drawn)	n	94.2	x	n	n	n
c1ccc(-c2nnc(-c3ccccn3)c(-c3ccccn3)n2)nc1	n	x	n	x	n	n
C=CCSc1nnc(NC(=O)COc2ccc3ccccc3c2)s1	n	86	n	n	n	n
COc1ccc(C(=O)c2sc3nc(C)cc(-c4cccs4)c3c2N)cc1OC	n	n	n	+	n	n
Cc1cc(NC(=O)COC(=O)c2ccccc2[N+](=O)[O-])no1	n	n	n	n	n	n
Cc1cc2c(cc(C(=O)OCC(=O)NCc3cccs3)n2C(C)C)o1	n	n	n	+	n	n
CC(C)(O)CC[C@@H](O)[C@](C)(O)[C@H]1CC[C@@]2(O)C3=CC(=O)[C@@H]4C[C@@H](O)[C@@H](O)C[C@]4(C)C3CC[C@]12C (stereo partly drawn)	n	n	n	n	n	n
C/C(=N\NC(=S)NCc1ccccc1)c1ccc2ccccc2c1OC(F)F	n	68	n	n	n	67
Cc1ccc(-n2ncc3c(SCc4ccccc4)ncnc32)cc1	n	n	n	n	22.3	n
CN1CC(c2ccccc2Cl)C2(COc3ccccc3C2=O)C12C(=O)Nc1ccccc12 (stereo not drawn)	n	59	n	n	n	n
COc1ccc(CNC(=O)CNC(=O)c2ccc(C(C)(C)C)cc2)cc1OC	x	x	x	x	x	n
CCCn1c(=O)[nH]c(=O)c2c1nc(-c1cccs1)n2CCOC	n	n	n	n	n	n
COc1cc(/C=C(/C(=O)c2cccs2)c2nc3ccccc3[nH]2)cc(OC)c1O	x	n	n	+	n	n
N#CCSc1ncnc2sc3c(c12)CCC3	n	n	n	n	n	n
O=C(NC(=S)Nc1ccccc1Br)c1ccc2c(c1)OCO2	x	x	x	x	x	n
SMILES	Ins promoter up	WT yeast gro inh	Rad51 HR inh	Autophagy HCS	Cl transport mod	SKKanGAS inh
Cc1cccc(NC(=O)CSc2nnc(NC(=O)CN3CCCCC3)s2)c1	n	n	n	n	n	n
CCN(C(=O)COC(=O)C1CCN(S(=O)(=O)c2c(Cl)cccc2Cl)CC1)C1CCCCC1	x	x	x	x	x	n
CC(C)N(Cc1ccccc1)CC(O)COc1ccc(S(=O)(=O)N2CCOCC2)cc1Cl (stereo not drawn)	n	n	n	n	n	n
COCCNc1nnc(SCC(=O)NNC(=O)c2ccc([N+](=O)[O-])cc2)s1	x	x	x	x	x	n
COc1ccccc1C(=O)NC(=O)COC(=O)Cn1cnc2c1c(=O)n(C)c(=O)n2C	x	x	x	x	x	n
CNC(=O)c1c(C)nc(SCC(=O)NCc2ccc(OC)cc2)c(C#N)c1-c1ccco1	n	n	n	n	n	n
COC(=O)Cc1ccc(NC(=S)Nc2ccccn2)cc1	n	n	x	n	n	n
Cc1ccc2cc(CN(C(=O)c3ccco3)c3ccccc3C)c(=O)[nH]c2c1	n	96.5	n	n	n	n
COc1cccc(/C=C/C(=O)OCC(=O)NCCc2ccccc2)c1	n	n	n	n	n	n
Cc1cc(C(=O)COC(=O)c2ccc(CO)cc2)c(C)n1CC1COc2ccccc2O1 (stereo not drawn)	n	n	n	n	n	n
CNC1=C(N(C(C)=O)c2ccc(Br)cc2)C(=O)c2ccccc2C1=O	u	n	n	n	n	57
CCCn1c(SCC(=O)Nc2ccc(S(=O)(=O)N(C)C)cc2)n[nH]c1=O	n	n	n	n	n	n
CC1CCN(C(=O)Cn2cnc3c2c(=O)n(C)c(=O)n3C)c2ccccc2S1 (stereo not drawn)	x	x	x	x	x	n
CSC1=NC(C)(C)C=C(/C=C/c2ccc(Cl)cc2Cl)N1	n	68.0	n	n	n	n
Cc1cc(NC(=O)c2sccc2C)n(-c2nc3ccccc3[nH]2)n1	n	79	x	n	n	63
O=C(Nc1nc2c(s1)CN(Cc1ccccc1)CC2)C1CCC1	n	n	n	n	n	n
CCN(CC)C(=O)c1csc(Nc2ccc(C)cc2)n1	n	n	n	n	n	x
COc1ccccc1OCCCc1c(C)n[nH]c1C	n	n	n	n	n	n
COc1cccc(-c2nnc(Nc3nc4c(F)cccc4s3)o2)c1	n	n	x	n	38.9	67.6
Cc1cc(/C=C2/C(=N)N3C(=NC2=O)SN=C3S(C)(=O)=O)c(C)n1-c1ccc(F)cc1	n	n	n	n	n	64
COc1ccc(C(=O)N/N=C/c2ccc3cccc(OCc4ccccc4)c3n2)cc1	n	n	n	n	4.1	n
Cc1ccc(C(O)(C(=O)NNc2ccc3ccccc3n2)c2ccc(C)cc2)cc1	n	n	n	n	n	71.2
COc1ccc(NC(=O)/C(=C\c2ccc(OC)c(OC)c2)NC(=O)c2ccco2)cc1	x	x	x	x	x	n
N/C(=N\OC(=O)C(c1ccccc1)c1ccccc1)c1cccnc1	n	75.7	n	n	n	n
CC1CCN(S(=O)(=O)c2ccc3c(c2)C(=NO)c2cc(S(=O)(=O)N4CCC(C)CC4)ccc2-3)CC1	u	n	n	+	n	x
SMILES	Ins promoter up	WT yeast gro inh	Rad51 HR inh	Autophagy HCS	Cl transport mod	SKKanGAS inh
CC(=O)c1cccc(NC(=S)NC(=O)c2cccc(Cl)c2)c1	n	n	x	n	16	n
CC(C)c1ccc(-n2cccc2/C=C2/C(=N)N3C=CSC3=NC2=O)cc1	n	87	n	n	22	94
O=C(CSc1nc2c(c(=O)n1-c1ccccc1)SCC2)N1CCOCC1	n	n	n	n	n	n
COc1ccc(C(=O)CC(=O)C(=O)Nc2cc(C)ccc2C)cc1	x	x	x	x	x	n
COc1ccc(Sc2cc(C(F)(F)F)nc(-c3ccccn3)n2)cc1	n	62.2	n	n	n	n
C/C(=N\NC(=S)NCc1ccccc1)c1ccc(Br)cc1	n	71	n	n	n	n
